Measured values collected from several papers.
Lines come from different studies, so protocols differ. pIC50, pKi: −log10 of the molar value.
Observed: enzyme activity
Mode: inhibitor
gag-pol protease: Gag-Pol polyprotein, protease (gag-pol, Human immunodeficiency virus type 1 group M subtype B, UniProt P04585)
gag-pol reverse transcriptase: Gag-Pol polyprotein, reverse transcriptase (gag-pol, Human immunodeficiency virus type 1 group M subtype B, UniProt P04585)

`COc1ccc(S(=O)(=O)N(CC(C)C)C[C@@H](O)[C@@H]2Cc3ccc(cc3)OCCCC=CCCc3c(O)cccc3C(=O)N2)cc1` gave a pKi of 8.00 (gag-pol protease).
`CC(C)C[C@H]1C(OC(C)(C)C)=CC(=O)N1[C@H]1CCN(C2=CC(=O)NC2Cc2ccccc2)C1` (stereo partly shown) gave a pIC50 of 3.29 (gag-pol protease; fluorescence).
With `C=CCCCOc1ccc(C[C@H](NC(=O)c2cccc(O)c2CCC=C)[C@H](O)CN(CC(C)C)S(=O)(=O)c2ccc(OC)cc2)cc1` the pKi was 7.35 (gag-pol protease).
With `CC[C@H](C)[C@H]1C(OC(C)(C)C)=CC(=O)N1[C@H]1CCN(C2=CC(=O)N([C@H]3CCN(C4=CC(=O)N[C@H]4CC(C)C)C3)[C@H]2C)C1` the pIC50 was 3.95 (gag-pol protease; fluorescence).
`N#Cc1cn(Cc2ccccc2)c2ncc(Br)cc12` gave a pIC50 of under 4.00 (gag-pol reverse transcriptase; FRET).
`C=CCCOc1ccc(C[C@H](NC(=O)c2cccc(O)c2CCC=C)[C@H](O)CN(CC(C)C)S(=O)(=O)c2ccc(OC)cc2)cc1` gave a pKi of 8.15 (gag-pol protease).
With `C=CCn1cc(C#N)c2cc(C#N)cnc21` the pIC50 was under 4.00 (gag-pol reverse transcriptase; FRET).
`Cc1cn([C@H]2C[C@H](N=[N+]=[N-])[C@@H](CO[P@](=O)(O)O[P@](=O)(O)OP(=O)(O)O)O2)c(=O)[nH]c1=O` gave a pIC50 of 6.73 (gag-pol reverse transcriptase).
The pKi of `COc1ccc2c(c1)OCCCCCCCCCN(C[C@@H](O)[C@H](Cc1ccccc1)NC(=O)O[C@H]1CO[C@H]3OCC[C@H]31)S2(=O)=O` is reported as over 9.15 (gag-pol protease).
The pIC50 of `CC(C)(C)n1cc(C#N)c2cc(C=O)cnc21` is reported as under 5.00 (gag-pol reverse transcriptase; FRET).
With `O=C(O)Cc1ccc(O)c(O)c1` the pIC50 was under 4.60 (Gag-Pol polyprotein, integrase (gag-pol, Human immunodeficiency virus type 1 group M subtype B, UniProt P04585)).
`CC1(C)CC(=O)c2cc3c(C#N)cn(Cc4ccccc4)c3nc2C1` gave a pIC50 of under 5.00 (gag-pol reverse transcriptase; FRET).
With `CC(C)CN(C[C@@H](O)[C@H](Cc1ccccc1)NC(=O)O[C@H]1CCO[C@H]2OCC[C@H]21)S(=O)(=O)c1ccc(C(=O)O)cc1` the pKi was 11.12 (gag-pol protease).
